Values joined by “and” are separate entries in the source; they are usually repeats but may differ in a detail not shown here. Equal values may be shown once. “Also recorded” adds a separate entry of the source. Read-outs that look alike come from different tables or passages of the source.
Columns and labels:
[1] = test system: HCT-116 colorectal cancer cells; test: XTT cell viability assay, HCT-116; type: cell-based, human; details: for GI50: read-out: GI50 HCT-116
[2] = test system: normal colon cells (CoN, ATCC CRL-1790); test: XTT cell viability assay, normal colon cells; type: cell-based, human; details: read-out: GI50 normal colon
[3] = test system: tRNA (Lys,3); test: DSF specificity screen, tRNA; type: binding; details: 5 μM compound, up to 5-fold molar excess
Procedure, shortened: (§1)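 Thermal melt by DSF with SYBR Green: each RNA was exposed to 5 μM test compound and its Tm was determined. Melts were run continuously up to 99°C at 0.09°C/s, with 5 acquisitions per °C and 0.75 s integration. Tm was taken as the half-denatured temperature from a 4PL sigmoidal fit of fluorescence against temperature.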

[4] = test system: HIV TAR; test: DSF specificity screen, HIV TAR; type: binding; details: 5 μM compound, up to 5-fold molar excess
Procedure, shortened: as §1

[5] = test system: pre-miR-638; test: DSF specificity screen, pre-miR-638; type: binding; details: 5 μM compound, up to 5-fold molar excess
Procedure, shortened: as §1

[6] = test system: pre-miR-21; test: Differential scanning calorimetry; type: binding; details: 30 μM pre-miR-21, 300 μM bPGN
Procedure, shortened: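 Pre-miR-21 (30 μM), with or without 300 μM test compound, in 0.25 mM Tris-HCl pH 7.5, 0.25 mM NaCl and 1.5% DMSO, degassed. The cell was pressurised to 30 psi and run through 8 alternating up/down scans at 60°C/hr with a 16 s filter. The first up scan was subtracted, the baseline corrected, and the data fitted to a non-2-state unfolding model to give Tm and enthalpy for each transition.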

[7] = test system: miR-21; test: RT-qPCR of miR-21 expression in HCT-116 cells; type: cell-based, human; details: 50 nM, within 2 hours post-treatment
Procedure, shortened: (§2)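 HCT-116 cells at 50–60% confluence were given 50 nM test compound, and RNA was extracted at time points from 0 to 24 h. miRNAs were quantified by RT-qPCR with LNA primers: 95°C 10 min, then 45 cycles of 95°C 10 s, 60°C 1 min and 95°C 10 s. U6 snRNA served as reference and UniSp6 as spike-in control; run in triplicate.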

[8] = test system: miRs -1246, -203a-3p, -200b-3p, -361; test: RT-qPCR of other miRs in HCT-116 cells; type: cell-based, human; details: 50 nM, 0-24 h
Procedure, shortened: as §2

[9] = test system: pre-miR-21; test: RT-qPCR of pre-miR-21 expression in HCT-116 cells; type: cell-based, human; details: 50 nM, up to 24 hours post-treatment
[10] = target: Dicer-mediated processing of pre-miR-21 (Homo sapiens, UniProt Q9UPY3); test: Dicer processing assay; type: biochemical; details: for shift in Tm in the presence of Dicer: vs DMSO only control
[11] = test system: PDCD4; test: RT-qPCR of PDCD4 transcript in HCT-116 cells; type: cell-based, human
[12] = test system: PTEN; test: RT-qPCR of PTEN transcript in HCT-116 cells; type: cell-based, human
[13] = test system: Pdcd4 and PTEN; test: Western blot of Pdcd4 and PTEN protein in HCT-116 cells; type: cell-based, human; details: 50 nM, within 24 hours post-treatment
Procedure, shortened: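 HCT-116 cells treated with 50 nM test compound were harvested at 0–36 h. Lysates were TCA/acetone precipitated, redissolved in 8 M urea, and 20 μg protein per lane was separated on 4–12% Bis-Tris gels, then dry-transferred to PVDF. Blots were probed with mouse anti-PDCD4 or anti-PTEN plus rabbit anti-GAPDH (internal control) and detected with IR-dye secondaries.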

[14] = test system: pre-miR-21; test: Differential scanning fluorimetry; type: binding; details: titration up to 20-25 μM
[15] = target: pre-miR-21; test: Fluorescence displacement assay; type: binding; details: data not shown
[16] = XTT, ATCC CRL-1790, 24 hours post-treatment

Chain of Dicer-mediated processing of pre-miR-21 (Q9UPY3 whole entry): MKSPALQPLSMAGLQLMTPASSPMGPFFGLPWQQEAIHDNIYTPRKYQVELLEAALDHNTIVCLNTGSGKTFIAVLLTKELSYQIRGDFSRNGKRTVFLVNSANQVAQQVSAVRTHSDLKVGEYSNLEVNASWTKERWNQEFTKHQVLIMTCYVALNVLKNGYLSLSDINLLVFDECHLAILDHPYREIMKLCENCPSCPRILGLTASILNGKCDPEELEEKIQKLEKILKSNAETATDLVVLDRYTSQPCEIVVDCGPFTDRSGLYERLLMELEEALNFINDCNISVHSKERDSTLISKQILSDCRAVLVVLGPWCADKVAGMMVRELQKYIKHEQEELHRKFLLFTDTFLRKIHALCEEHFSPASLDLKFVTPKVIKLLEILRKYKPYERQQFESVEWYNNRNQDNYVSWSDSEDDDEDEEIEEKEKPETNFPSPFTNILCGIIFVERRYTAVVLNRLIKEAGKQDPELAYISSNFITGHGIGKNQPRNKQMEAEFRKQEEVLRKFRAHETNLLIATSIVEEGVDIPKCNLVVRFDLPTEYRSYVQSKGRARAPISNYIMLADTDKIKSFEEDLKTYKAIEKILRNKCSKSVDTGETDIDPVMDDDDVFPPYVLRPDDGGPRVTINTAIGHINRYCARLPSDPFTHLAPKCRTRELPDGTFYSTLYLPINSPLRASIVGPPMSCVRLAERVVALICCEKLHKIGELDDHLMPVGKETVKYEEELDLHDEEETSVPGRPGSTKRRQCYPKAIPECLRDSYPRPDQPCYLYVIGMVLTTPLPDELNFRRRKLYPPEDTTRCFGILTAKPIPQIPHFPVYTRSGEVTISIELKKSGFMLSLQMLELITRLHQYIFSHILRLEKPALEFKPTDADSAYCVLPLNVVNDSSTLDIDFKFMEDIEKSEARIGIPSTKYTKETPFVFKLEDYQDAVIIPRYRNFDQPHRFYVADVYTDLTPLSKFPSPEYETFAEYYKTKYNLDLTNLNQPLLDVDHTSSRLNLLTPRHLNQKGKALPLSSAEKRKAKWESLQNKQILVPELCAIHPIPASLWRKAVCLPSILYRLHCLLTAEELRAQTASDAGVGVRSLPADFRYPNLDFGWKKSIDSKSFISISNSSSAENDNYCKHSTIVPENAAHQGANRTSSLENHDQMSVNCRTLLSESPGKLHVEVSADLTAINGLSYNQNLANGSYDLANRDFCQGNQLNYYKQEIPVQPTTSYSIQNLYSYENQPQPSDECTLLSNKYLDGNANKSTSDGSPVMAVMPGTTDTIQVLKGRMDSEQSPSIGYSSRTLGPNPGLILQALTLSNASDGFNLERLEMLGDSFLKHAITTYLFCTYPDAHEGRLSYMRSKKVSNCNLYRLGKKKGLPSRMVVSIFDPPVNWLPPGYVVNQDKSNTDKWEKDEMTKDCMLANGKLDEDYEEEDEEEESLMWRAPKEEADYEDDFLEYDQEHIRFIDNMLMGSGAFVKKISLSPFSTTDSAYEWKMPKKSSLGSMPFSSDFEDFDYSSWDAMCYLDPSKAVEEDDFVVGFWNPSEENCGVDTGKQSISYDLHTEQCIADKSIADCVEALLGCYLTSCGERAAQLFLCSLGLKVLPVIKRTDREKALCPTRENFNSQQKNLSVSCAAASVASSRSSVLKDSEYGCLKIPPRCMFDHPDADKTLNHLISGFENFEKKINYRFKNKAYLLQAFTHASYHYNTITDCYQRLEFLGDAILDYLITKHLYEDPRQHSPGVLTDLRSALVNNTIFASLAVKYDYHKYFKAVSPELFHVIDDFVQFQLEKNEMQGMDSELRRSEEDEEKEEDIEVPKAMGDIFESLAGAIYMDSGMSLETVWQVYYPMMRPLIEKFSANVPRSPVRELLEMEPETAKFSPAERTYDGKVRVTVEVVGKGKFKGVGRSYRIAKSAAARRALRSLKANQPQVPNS

Q: For `COC1=CC(c2cc3ccccc3[nH]2)=N/C1=C\c1[nH]c(C)cc1C` [Compound 2, obatoclax, reference compound], which GI50 ([1]; Homo sapiens, HCT-116, 24 h) is on record?
A: Its GI50 is 100 ± 10 nM.

Q: What about the GI50 ([2]; Homo sapiens, 24 h) of the same molecule?
A: Its GI50 is at least 10000 nM.

Q: Which “GI50 HCT-116 in words” value ([1]; XTT, 24 hours post-treatment) does the source give for “1,5-bis[3-(2-hydroxyethylamino)propylamino]anthracene-9,10-dione hydrochloride [Compound 6]” here?
A: The value was “high nanomolar”.

Q: What about the GI50 ([1]; XTT, 24 hours post-treatment) of the same molecule?
A: The GI50 was 3200 ± 600 nM.

Q: What about the GI50 [2, 16] of the same molecule?
A: Its GI50 is 1100 ± 800 nM.

Q: Which GI50 ([1]; Homo sapiens, HCT-116, 24 h) does the source give for `O=c1[nH]cc(F)c(=O)[nH]1` [Compound 10, 5-fluorouracil, reference compound] here?
A: Its GI50 is 720 ± 20 nM.

Q: What about the GI50 ([2]; Homo sapiens, 24 h) of the same molecule?
A: Its GI50 is 2000 ± 200 nM.

Q: Which results are given for `CCCC[C@H]1CCCCCCc2[nH]c(/C=C3\N=CC(c4ccc[nH]4)=C3OC)cc21` [Compound 1, butylcycloheptyl prodiginine]?
A: reduction of cell number ([1]; 0.05 μM, 24-hours post-treatment): 55%; cell death ([1]; concentration > 0.5 μM, 24 h): complete cell death; GI50 ([1]; XTT, 24 hours post-treatment): 35 ± 3 nM; IC50 ([1]; read-out: cellular growth inhibitory activity, HCT-116, as restated in text): 35 nM and ~35 nM; GI50 [2, 16]: ≥ 10000 nM; Tm change of tRNA (Lys,3) [3]: did not significantly change the Tm; Tm change of HIV TAR [4]: did not significantly change the Tm; Tm change of pre-miR-638 [5]: did not significantly change the Tm; also recorded: no Tm shift was observed; DSC thermal transition Tm1 of pre-miR-21 in the presence of compound [6]: 42.3 °C; DSC thermal transition Tm2 of pre-miR-21 in the presence of compound [6]: 68.0 °C; reduction of miR-21 levels [7]: ~ 80%; reduction of expression level of the other tested miRs [8]: ≤ 30%; pre-miR-21 expression level [9]: did not significantly change; shift in Tm in the presence of Dicer ([10]; 50 μM compound, DSF): −2.8 °C; shift in Tm in the presence of Dicer ([10]; 100 μM compound, DSF): −0.6 °C; inhibition of Dicer processing of pre-miR-21, gel shift ([10]; 50 and 100 μM, 10U Dicer per 10 μM pre-miR-21): dose dependent inhibition of Dicer processing; Tm of pre-miR-21 under Dicer reaction conditions ([10]; in the presence of 10 μM compound, DSF): 62.2 °C; PDCD4 transcript upregulation ([11]; by 8 hours post-treatment): 2 fold; PDCD4 transcript upregulation ([11]; by 36 hours post-treatment): 2 – 4 fold; PTEN transcript upregulation ([12]; by 8 hours post-treatment): 2 fold; PTEN transcript upregulation ([12]; by 36 hours post-treatment): 2 – 4 fold; Pdcd4 and PTEN protein levels [13]: time dependent increase

Q: Which GI50 ([1]; Homo sapiens, HCT-116, 24 h) does the source give for `COc1cc2c3c4c1Oc1cc5c(cc1O4)[C@@H](Cc1ccc(O)c(c1)Oc1ccc(cc1)C[C@@H]3N(C)CC2)N(C)CC5` [Compound 5, trigilletine] here?
A: The GI50 was 3500 ± 500 nM.

Q: What about the “GI50 HCT-116 in words” value ([1]; XTT, 24 hours post-treatment) of the same molecule?
A: Its value is “high nanomolar”.

Q: What about the GI50 ([2]; Homo sapiens, 24 h) of the same molecule?
A: The GI50 was 1000 ± 200 nM.

Q: `CCCCCC1=C/C(=C/c2[nH]c(-c3ccc[nH]3)cc2OC)N=C1C` [Compound 3, prodigiosin, reference compound] was tested. Which GI50 ([1]; Homo sapiens, HCT-116, 24 h) did it give?
A: Its GI50 is 240 ± 40 nM.

Q: What about the GI50 ([2]; Homo sapiens, 24 h) of the same molecule?
A: Its GI50 is at least 10000 nM.

Q: `COc1cc2c3c(cc4ccccc4c3c1OC)N(C)CC2` [Compound 9, dehydronuciferin] was tested. Which GI50 ([1]; XTT, 24 hours post-treatment) did it give?
A: Its GI50 is at least 10000 nM.

Q: And the GI50 [2, 16]?
A: The GI50 was over 10000 nM.

Q: Which results are given for `CC[C@@]1(O)C[C@H](O[C@H]2C[C@H](N(C)C)[C@H](O)[C@H](C)O2)c2c(cc3c(c2O)C(=O)c2c(O)cccc2C3=O)[C@H]1C(=O)OC` [Compound 4, aklavin]?
A: GI50 HCT-116 in words ([1]; XTT, 24 hours post-treatment): high nanomolar; GI50 ([1]; XTT, 24 hours post-treatment): 570 ± 60 nM; GI50 [2, 16]: 1700 ± 400 nM

Q: With `CC1(C)CCC(c2ccc(Cl)cc2)=C(CN2CCN(c3ccc(C(=O)NS(=O)(=O)c4ccc(N[C@H](CCN5CCOCC5)CSc5ccccc5)c(S(=O)(=O)C(F)(F)F)c4)cc3)CC2)C1` [Navitoclax] as the molecule, how does the “interaction with pre-miR-21 in DSF” value [14] read?
A: The value was “no significant interaction”.

Q: What about the “apparent binding affinity (Kd app)” value [15] of the same molecule?
A: The value was “did not show apparent binding affinity”.

Q: Which results are given for `CN1CCCC2C(c3ccccc3)C(C3=NCCCC3)C(c3ccccc3)CC21` (stereo not drawn) [Compound 7, Lobinaline]?
A: GI50 ([1]; XTT, 24 hours post-treatment): ≥ 10000 nM; GI50 [2, 16]: > 10000 nM

Q: With `C[C@@H](N)C(=O)N[C@H]1CO[C@H](O)[C@H](N)[C@H]1O` [Compound 8, prumycin] as the molecule, how does the GI50 ([1]; XTT, 24 hours post-treatment) read?
A: The GI50 was at least 10000 nM.

Q: What about the GI50 [2, 16] of the same molecule?
A: The GI50 was 5100 ± 100 nM.
